Blank lines part the entries; values can stand above or below the compound they belong to. Peptide text beside a SMILES is read from it. * marks the point of attachment. Cbz = O=C(OCc1ccccc1)*
Legend:
[1] = system: AEC2s; assay type: cell-based, mouse; conditions: 3D Matrigel co-culture with MLg2908 cells, Day 14, n = 3
Procedure, shortened: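 Mouse AEC2s were sorted as DAPI-negative, lineage-negative, EpCAM-positive cells from lineage-depleted lung cells. 5 × 10^3 cells were embedded in Matrigel/DMEM (1:1) with 2 × 10^5 MLg2908 cells in Transwell inserts. Lower-chamber DMEM contained ITS, 10% FBS and antibiotics, changed daily. On Day 14, colonies above a size cutoff were counted by microscopy. CFE = colonies / input AEC2s.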

[2] = system: mBLM-challenged mice; assay: MX69; assay type: in vivo, mouse; conditions: n = 5
Procedure, shortened: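 Mice under avertin anaesthesia (400 mg/kg i.p.) received intratracheal bleomycin, 1 U/kg in LPS-free PBS, six times at 14-day intervals. The MDM2 inhibitor was given at 100 mg/kg/day i.p. for 3 days after every challenge and for 3 days before sacrifice. Read-outs: Slug immunoblot in sorted AEC2s (GAPDH loading control), right-lung hydroxyproline, Masson staining, and AEC2 colony-forming efficiency.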

[3] = target: TRIB3 (immobilized on CM5 sensor chips) (UniProt Q96RU7); assay: SPR
Chain of UniProt Q96RU7 (Q96RU7 whole entry): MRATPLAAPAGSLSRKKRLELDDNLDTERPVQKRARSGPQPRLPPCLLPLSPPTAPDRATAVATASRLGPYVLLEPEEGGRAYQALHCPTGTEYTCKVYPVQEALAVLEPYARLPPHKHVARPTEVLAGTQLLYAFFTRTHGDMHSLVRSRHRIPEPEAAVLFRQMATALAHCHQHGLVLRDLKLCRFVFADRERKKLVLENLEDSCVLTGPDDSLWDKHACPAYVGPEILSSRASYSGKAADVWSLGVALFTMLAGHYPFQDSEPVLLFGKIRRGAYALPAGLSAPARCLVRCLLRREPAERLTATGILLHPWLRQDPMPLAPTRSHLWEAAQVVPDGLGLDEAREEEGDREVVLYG

[4] = system: SLUG degradation in AEC2s; assay: SLUG degradation in AEC2s with cycloheximide plus 3MA or MG132; assay type: cell-based, mouse; conditions: CHX 10 μg/mL with 3 MA 5 mmol/L or MG132 10 μmol/L

- CFE of AEC2s [1]: decreased
Compound: Oc1c2ccccc2c2c3c(cccc13)N=N2 [SP600125]

Compound: Cc1ccc(NS(=O)(=O)c2ccc3c(c2)C2C=CCC2C(c2ccc(C(=O)O)cc2)N3)cc1C (stereo not shown) [MX69]
- level of Slug in AEC2s ([2]; AEC2s isolated from fibrotic mice but not control mice, immunoblot): increased
- protein level of MDM2 in AEC2s ([2]; AEC2s isolated from fibrotic mice, immunoblot): decreased
- capacity of AEC2s mediated LAR (colony-forming efficiency) ([2]; AEC2s sorted from MX69 treated mBLM mice): further declined

- Kd [3]: 46 nM
Compound: MR2 (from UniProt Q00987 460-470) (peptide)

- CFE of AEC2s [1]: decreased
Compound: C[S+]([O-])c1ccc(-c2nc(-c3ccncc3)c(-c3ccc(F)cc3)[nH]2)cc1 (stereo not shown) [SB203580]

Compound: CC(C)C[C@@H](C=O)NC(=O)[C@H](CC(C)C)NC(=O)[C@H](CC(C)C)NC(=O)OCc1ccccc1 [MG132] (Cbz-Leu-Leu-Leu-aldehyde)
- SLUG degradation [4]: suppressed

From PMC10150180 (Acta Pharmaceutica Sinica. B, 2023)
